According to ChEMBL document CHEMBL2010670, “Discovery of a clinical stage multi-kinase inhibitor sodium (E)-2-{2-methoxy-5-[(2',4',6'-trimethoxystyrylsulfonyl)methyl]phenylamino}acetate (ON 01910.Na): synthesis, structure-activity relationship, and biological activity” (J Med Chem, 2011):
Calls of active or inactive are those of the source. No cut-off for these calls is given here.

Key:
[1] = test system: DU-145; assay: Cell cycle arrest in human DU145 cells assessed as accumulation of cells in G2/M phase after 24 hrs by propidium iodide staining-based flow cytometric analysis; type: functional
Outline: (§1)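 DMEM with 10% FBS; 1.0 × 10⁶ cells/dish, treated 24 h after plating and harvested 24 h after treatment. Trypsinized cells were pooled with floating cells, PBS-washed and fixed in ice-cold 70% ethanol for ≥24 h. Cells were stained with propidium iodide plus RNase A for 30 min at 37 °C. DNA content was read by flow cytometry with cell-cycle modelling.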

[2] = test system: DU-145; assay: Cell cycle arrest in human DU145 cells assessed as accumulation of cells containing subG1 content of DNA at 0.1 to 1 uM after 24 hrs by propidium iodide staining-based flow cytometric analysis; type: functional; outline: as §1
[3] = test system: DU-145; assay: Induction of apoptosis in human DU145 cells assessed as PARP1 cleavage at 0.25 to 5 uM after 48 hrs by Western blot analysis; type: functional, cell-based
Outline: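 DU145 or HFL-1 cells plated at 3.0 × 10⁶ per […], treated 24 h later with DMSO or compound for 48 h. Frozen pellets lysed in 1% NP40/PBS with protease inhibitors. Equal protein run on 10% SDS-PAGE, transferred to nitrocellulose, probed with anti-PARP antibody, ECL detection.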

[4] = test system: A549; assay: Induction of apoptosis in human A549 cells assessed as cell viability at 0.25 uM after 24 hrs by fluorescence assay; type: functional, cell-based
Outline: (§2)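 A549 cells seeded at 3,600 cells/well in DMEM + 10% FBS, adhered overnight at 37 °C, then exposed to varying compound concentrations or DMSO for 24 h. Viability read first as fluorescence 3 h after CellTiter-Blue addition. Caspase-Glo 3/7 was then added to the same wells, developed 2 h at room temperature, and luminescence read; n=3.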

[5] = test system: A549; assay: Induction of apoptosis in human A549 cells assessed as caspase 3/7 activity at 0.25 uM after 24 hrs by luminescence assay; type: functional, cell-based; outline: as §2
[6] = test system: BT-20; assay: Cytotoxicity against human BT20 cells after 96 hrs by trypan blue exclusion assay; type: functional, cell-based; conditions: BT-20, 96 h
Outline: (§3)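 Cells grown in DMEM or RPMI with 10% FBS and penicillin-streptomycin, seeded at 1.0 × 10⁵ cells/mL/well in 6-well dishes. Compound added at a range of concentrations 24 h after seeding. Viable cells counted by trypan blue exclusion from duplicate wells after 96 h of exposure; dose-response end point.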

[7] = test system: T47D; assay: Cytotoxicity against human T47D cells after 96 hrs by trypan blue exclusion assay; type: functional, cell-based
Outline: (§4)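 Cells grown in DMEM or RPMI with 10% FBS and 1 unit/mL penicillin-streptomycin, seeded at 1.0 × 10⁵ cells/mL/well in 6-well dishes; compound added 24 h later at various concentrations. After 96 h of treatment, viable cells counted by trypan blue exclusion in duplicate wells; dose-response end point.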

[8] = test system: MCF7; assay: Cytotoxicity against human MCF7 cells after 96 hrs by trypan blue exclusion assay; type: functional, cell-based; conditions: MCF7, 96 h; outline: as §3
[9] = test system: SK-BR-3; assay: Cytotoxicity against human SKBR3 cells after 96 hrs by trypan blue exclusion assay; type: functional, cell-based; conditions: SK-BR-3, 96 h; outline: as §4
[10] = test system: BT-474; assay: Cytotoxicity against human BT474 cells after 96 hrs by trypan blue exclusion assay; type: functional, cell-based; conditions: BT-474, 96 h; outline: as §3
[11] = test system: DU-145; assay: Cytotoxicity against human DU145 cells after 96 hrs by trypan blue exclusion assay; type: functional, cell-based; conditions: Homo sapiens, DU-145, 96 h; outline: as §3
[12] = test system: PC-3; assay: Cytotoxicity against human PC3 cells after 96 hrs by trypan blue exclusion assay; type: functional, cell-based; conditions: PC-3, 96 h; outline: as §3
[13] = test system: OVCAR-3; assay: Cytotoxicity against human OVCAR3 cells after 96 hrs by trypan blue exclusion assay; type: functional, cell-based; conditions: OVCAR-3, 96 h; outline: as §3
[14] = test system: MIA PaCa-2; assay: Cytotoxicity against human MIAPaCa2 cells after 96 hrs by trypan blue exclusion assay; type: functional, cell-based; conditions: MIA PaCa-2, 96 h; outline: as §3
[15] = Cytotoxicity against human U87 cells after 96 hrs by trypan blue exclusion assay; type: functional, cell-based, U-87MG ATCC; conditions: U-87 MG; outline: as §4
[16] = test system: NCI-H157; assay: Cytotoxicity against human NCI-H157 cells after 96 hrs by trypan blue exclusion assay; type: functional, cell-based; conditions: NCI-H157, 96 h; outline: as §3
[17] = test system: A549; assay: Cytotoxicity against human A549 cells after 96 hrs by trypan blue exclusion assay; type: functional, cell-based; conditions: A549, 96 h; outline: as §3
[18] = test system: NCI-H1975; assay: Cytotoxicity against human NCI-H1975 cells after 96 hrs by trypan blue exclusion assay; type: functional, cell-based; conditions: NCI-H1975, 96 h; outline: as §3
[19] = test system: NCI-H187; assay: Cytotoxicity against human NCI-H187 cells after 96 hrs by trypan blue exclusion assay; type: functional, cell-based; conditions: NCI-H187, 96 h; outline: as §3
[20] = test system: NCI-H417; assay: Cytotoxicity against human NCI-N417 cells after 96 hrs by trypan blue exclusion assay; type: functional, cell-based; conditions: NCI-H417, 96 h; outline: as §3
[21] = test system: AGS; assay: Cytotoxicity against human AGS cells after 96 hrs by trypan blue exclusion assay; type: functional, cell-based; outline: as §3
[22] = Cytotoxicity against human RF1 cells after 96 hrs by trypan blue exclusion assay; type: functional, cell-based; conditions: RF1, 96 h; outline: as §4
[23] = Cytotoxicity against human RF48 cells after 96 hrs by trypan blue exclusion assay; type: functional, cell-based; conditions: RF48, 96 h; outline: as §4
[24] = test system: COLO 205; assay: Cytotoxicity against human COLO205 cells after 96 hrs by trypan blue exclusion assay; type: functional, cell-based; conditions: COLO 205, 96 h; outline: as §3
[25] = test system: DLD-1; assay: Cytotoxicity against human DLD1 cells after 96 hrs by trypan blue exclusion assay; type: functional, cell-based; conditions: DLD-1, 96 h; outline: as §3
[26] = test system: HCT-116; assay: Cytotoxicity against human HCT116 cells after 96 hrs by trypan blue exclusion assay; type: functional, cell-based; conditions: HCT-116, 96 h; outline: as §3
[27] = test system: HCT-15; assay: Cytotoxicity against human HCT15 cells after 96 hrs by trypan blue exclusion assay; type: functional, cell-based; conditions: HCT-15, 96 h; outline: as §3
[28] = Cytotoxicity against human COLO320 cells after 96 hrs by trypan blue exclusion assay; type: functional, cell-based; conditions: COLO 320, 96 h; outline: as §3
[29] = test system: SW480; assay: Cytotoxicity against human SW480 cells after 96 hrs by trypan blue exclusion assay; type: functional, cell-based; conditions: SW480, 96 h; outline: as §4
[30] = test system: K562; assay: Cytotoxicity against human K562 cells after 96 hrs by trypan blue exclusion assay; type: functional, cell-based; conditions: Homo sapiens, K562, 96 h; outline: as §3
[31] = test system: MOLT-4; assay: Cytotoxicity against human MOLT4 cells after 96 hrs by trypan blue exclusion assay; type: functional, cell-based; conditions: MOLT-4, 96 h; outline: as §3
[32] = Cytotoxicity against human Z138C cells after 96 hrs by trypan blue exclusion assay; type: functional, cell-based; outline: as §4
[33] = Cytotoxicity against human GRANTA-519 cells after 96 hrs by trypan blue exclusion assay; type: functional, cell-based; conditions: Granta-519, 96 h; outline: as §3
[34] = test system: LP-1; assay: Cytotoxicity against human LP-1 cells after 96 hrs by trypan blue exclusion assay; type: functional, cell-based; conditions: LP-1, 96 h; outline: as §3
[35] = test system: U-266; assay: Cytotoxicity against human U266 cells after 96 hrs by trypan blue exclusion assay; type: functional, cell-based; conditions: U-266, 96 h; outline: as §4
[36] = test system: OPM-2; assay: Cytotoxicity against human OPM2 cells after 96 hrs by trypan blue exclusion assay; type: functional, cell-based; conditions: OPM-2, 96 h; outline: as §3
[37] = Cytotoxicity against human […] cells after 96 hrs by trypan blue exclusion assay; type: functional, cell-based; outline: as §4
[38] = test system: Daudi; assay: Cytotoxicity against human Daudi cells after 96 hrs by trypan blue exclusion assay; type: functional, cell-based; outline: as §3
[39] = test system: Raji; assay: Cytotoxicity against human Raji cells after 96 hrs by trypan blue exclusion assay; type: functional, cell-based; outline: as §4
[40] = Cytotoxicity against human NAMALWA cells after 96 hrs by trypan blue exclusion assay; type: functional, cell-based; conditions: NAMALVA; outline: as §3
[41] = Cytotoxicity against human MES-SA cells assessed as cell viability after 96 hrs by trypan blue exclusion; type: functional, cell-based; outline: as §3
[42] = Cytotoxicity against multidrug-resistant human MES-SA/Dx5 cells assessed as cell viability after 96 hrs by trypan blue exclusion; type: functional, cell-based; conditions: MES-SA/Dx5, 96 h; outline: as §4
[43] = test system: CCRF-CEM; assay: Cytotoxicity against human CEM cells assessed as cell viability after 96 hrs by trypan blue exclusion; type: functional, cell-based; outline: as §3
[44] = test system: CEM/C2; assay: Cytotoxicity against multidrug-resistant human CEM/C2 cells assessed as cell viability after 96 hrs by trypan blue exclusion; type: functional, cell-based; conditions: CEM/C2, 96 h; outline: as §4
[45] = test system: 2008; assay: Cytotoxicity against human 2008 cells assessed as cell viability after 96 hrs by trypan blue exclusion; type: functional, cell-based; conditions: Homo sapiens, 2008, 96 h; outline: as §3
[46] = Cytotoxicity against multidrug-resistant human 2008/17/4 cells assessed as cell viability after 96 hrs by trypan blue exclusion; type: functional, cell-based; outline: as §4

SMILES: COc1cc(OC)c(/C=C/S(=O)(=O)Cc2ccc(OC)c(NCC(=O)O)c2)c(OC)c1
- Activity [1]: Dose-dependent effect
- Activity [2]: Active
- Activity [3]: Active
- Activity [4]: Active
- Activity [5]: Active

SMILES: COc1cc(OC)c(/C=C/S(=O)(=O)Cc2ccc(OC)c(N)c2)c(OC)c1
- IC50 [6]: 30 nM
- IC50 [7]: 3 nM
- IC50 [8]: 1 nM
- IC50 [9]: 3 nM
- IC50 [10]: 2 nM
- IC50 [11]: 4 nM
- IC50 [12]: 6 nM
- IC50 [13]: 3 nM
- IC50 [14]: 3 nM
- IC50 [15]: 3 nM
- IC50 [16]: 4 nM
- IC50 [17]: 3 nM
- IC50 [18]: 3 nM
- IC50 [19]: 4 nM
- IC50 [20]: 3 nM
- IC50 [21]: 3 nM
- IC50 [22]: 2 nM
- IC50 [23]: 1 nM
- IC50 [24]: 5 nM
- IC50 [25]: 5 nM
- IC50 [26]: 3 nM
- IC50 [27]: 3 nM
- IC50 [28]: 3 nM
- IC50 [29]: 5 nM
- IC50 [30]: 2.5 nM
- IC50 [31]: 4 nM
- IC50 [32]: 3 nM
- IC50 [33]: 3 nM
- IC50 [34]: 3 nM
- IC50 [35]: 3 nM
- IC50 [36]: 3 nM
- IC50 [37]: 3 nM
- IC50 [38]: 3 nM
- IC50 [39]: 2 nM
- IC50 [40]: 5 nM
- IC50 [41]: 4 nM
- IC50 [42]: 4 nM
- IC50 [43]: 10 nM
- IC50 [44]: 10 nM
- IC50 [45]: 3 nM
- IC50 [46]: 3 nM
